Reference: ChEMBL document CHEMBL4304753, “Identification of New Small-Molecule Inducers of Estrogen-related Receptor α (ERRα) Degradation” (ACS Med Chem Lett, 2019)
pIC50: −log10 of the molar value. Active and inactive are the calls of the source. The rule behind the calls is not given here.

Assays:
[1] = molecular target: T1, Steroid hormone receptor ERR1 (Homo sapiens, UniProt P11474); assay: Binding affinity to GST-tagged ERRalpha-LBD (unknown origin) using fluorescein-conjugated coactivator PGC-1alpha incubated for 1 hr by TR-FRET assay
T1 sequence (P11474 whole entry): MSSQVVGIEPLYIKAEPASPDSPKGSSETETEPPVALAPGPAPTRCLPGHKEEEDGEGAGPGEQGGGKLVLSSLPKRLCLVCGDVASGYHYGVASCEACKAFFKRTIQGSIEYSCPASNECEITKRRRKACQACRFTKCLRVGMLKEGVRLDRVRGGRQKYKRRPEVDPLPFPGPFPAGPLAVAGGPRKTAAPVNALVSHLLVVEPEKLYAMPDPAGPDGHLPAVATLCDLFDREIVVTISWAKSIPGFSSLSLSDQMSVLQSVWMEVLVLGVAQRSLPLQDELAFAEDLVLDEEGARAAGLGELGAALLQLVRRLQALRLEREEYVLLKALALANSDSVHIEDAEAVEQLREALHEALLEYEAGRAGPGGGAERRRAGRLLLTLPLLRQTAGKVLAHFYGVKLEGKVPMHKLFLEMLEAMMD

[2] = molecular target: T2, Steroid hormone receptor ERR1 (Homo sapiens) (UniProt P11474); assay: Ratio of IC50 for XCT790 to IC50 for test compound for binding affinity to GST-tagged ERRalpha-LBD (unknown origin) using fluorescein-conjugated coactivator PGC-1alpha incubated for 1 hr by TR-FRET assay
T2 sequence (whole entry): T1 sequence (P11474 whole entry)

[3] = molecular target: T3, von Hippel-Lindau disease tumor suppressor/Steroid hormone receptor ERR1 (Homo sapiens) (UniProt P11474+P40337); assay: Protac activity at VHL/ERRalpha in human MDA-MB-231 cells assessed as induction of […] degradation at 30 nM incubated for 4 hrs by Western blot analysis relative to control; type: cell-based
T3 sequence (P40337 whole entry, looked up, one chain of several): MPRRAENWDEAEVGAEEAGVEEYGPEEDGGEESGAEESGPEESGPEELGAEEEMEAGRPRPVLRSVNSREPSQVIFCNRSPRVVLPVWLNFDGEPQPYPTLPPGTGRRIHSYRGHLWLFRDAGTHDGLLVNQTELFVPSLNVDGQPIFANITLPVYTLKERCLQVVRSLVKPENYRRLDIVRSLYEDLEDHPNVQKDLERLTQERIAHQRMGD
In short: (§1)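 MDA-MB-231 breast cancer cells were treated at the indicated concentrations for 4.0 h. ERRα protein was measured by Western blot, and % degradation was derived by densitometric image analysis. Values are means of at least three independent experiments.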

[4] = molecular target: T3, von Hippel-Lindau disease tumor suppressor/Steroid hormone receptor ERR1 (Homo sapiens); assay: Protac activity at VHL/ERRalpha in human MDA-MB-231 cells assessed as induction of […] degradation at 100 nM incubated for 4 hrs by Western blot analysis relative to control; type: cell-based; in short: as §1
[5] = molecular target: T3, von Hippel-Lindau disease tumor suppressor/Steroid hormone receptor ERR1 (Homo sapiens); assay: Protac activity at VHL/ERRalpha in human MDA-MB-231 cells assessed as induction of […] degradation at 1 uM incubated for 4 hrs by Western blot analysis; type: cell-based; in short: as §1
[6] = molecular target: T3, von Hippel-Lindau disease tumor suppressor/Steroid hormone receptor ERR1 (Homo sapiens); assay: Protac activity at VHL/ERRalpha in human MDA-MB-231 cells assessed as induction of […] degradation at 300 nM incubated for 4 hrs by Western blot analysis relative to control; type: cell-based; in short: as §1
[7] = molecular target: T3, von Hippel-Lindau disease tumor suppressor/Steroid hormone receptor ERR1 (Homo sapiens); assay: Protac activity at VHL/ERRalpha in human MDA-MB-231 cells assessed as induction of […] degradation at 10 nM incubated for 4 hrs by Western blot analysis relative to control; type: cell-based; in short: as §1
[8] = molecular target: T3, von Hippel-Lindau disease tumor suppressor/Steroid hormone receptor ERR1 (Homo sapiens); assay: Protac activity at VHL/ERRalpha in human MDA-MB-231 cells assessed as induction of […] degradation incubated for 4 hrs by Western blot analysis; type: cell-based; in short: as §1
[9] = molecular target: von Hippel-Lindau disease tumor suppressor/Steroid hormone receptor ERR2 (Homo sapiens) (UniProt O95718+P40337); assay: Protac activity at VHL/ERRbeta in human MDA-MB-231 cells assessed as induction of […] degradation up to 10 uM incubated for 4 hrs by Western blot analysis; type: cell-based
Chain of von Hippel-Lindau disease tumor suppressor/Steroid hormone receptor ERR2 (Homo sapiens) (O95718 whole entry, looked up): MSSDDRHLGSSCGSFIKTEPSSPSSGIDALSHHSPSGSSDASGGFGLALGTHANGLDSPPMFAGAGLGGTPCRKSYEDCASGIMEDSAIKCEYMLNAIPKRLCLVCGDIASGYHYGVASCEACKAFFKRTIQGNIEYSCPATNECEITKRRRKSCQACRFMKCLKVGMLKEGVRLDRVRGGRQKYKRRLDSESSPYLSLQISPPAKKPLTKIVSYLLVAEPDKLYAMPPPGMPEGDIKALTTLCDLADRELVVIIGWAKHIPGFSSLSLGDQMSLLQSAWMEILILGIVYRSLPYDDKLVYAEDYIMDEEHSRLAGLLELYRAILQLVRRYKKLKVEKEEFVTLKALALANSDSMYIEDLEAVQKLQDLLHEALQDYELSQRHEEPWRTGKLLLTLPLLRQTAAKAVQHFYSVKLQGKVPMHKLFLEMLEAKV
Chain of von Hippel-Lindau disease tumor suppressor/Steroid hormone receptor ERR2 (Homo sapiens) (P40337 whole entry, looked up): as the sequence (P40337 whole entry, looked up, one chain of several) above
In short: (§2)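 Levels of the ERRβ and ERRγ homologues were assessed by Western blot in MDA-MB-231 cells after 4.0 h treatment at concentrations up to 10.0 μM.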

[10] = molecular target: von Hippel-Lindau disease tumor suppressor/Estrogen-related receptor gamma (Homo sapiens) (UniProt P62508+P40337); assay: Protac activity at VHL/ERRgamma in human MDA-MB-231 cells assessed as induction of […] degradation up to 10 uM incubated for 4 hrs by Western blot analysis; type: cell-based; in short: as §2
Chain of von Hippel-Lindau disease tumor suppressor/Estrogen-related receptor gamma (Homo sapiens) (P40337 whole entry, looked up): as the sequence (P40337 whole entry, looked up, one chain of several) above
Chain of von Hippel-Lindau disease tumor suppressor/Estrogen-related receptor gamma (Homo sapiens) (P62508 whole entry, looked up): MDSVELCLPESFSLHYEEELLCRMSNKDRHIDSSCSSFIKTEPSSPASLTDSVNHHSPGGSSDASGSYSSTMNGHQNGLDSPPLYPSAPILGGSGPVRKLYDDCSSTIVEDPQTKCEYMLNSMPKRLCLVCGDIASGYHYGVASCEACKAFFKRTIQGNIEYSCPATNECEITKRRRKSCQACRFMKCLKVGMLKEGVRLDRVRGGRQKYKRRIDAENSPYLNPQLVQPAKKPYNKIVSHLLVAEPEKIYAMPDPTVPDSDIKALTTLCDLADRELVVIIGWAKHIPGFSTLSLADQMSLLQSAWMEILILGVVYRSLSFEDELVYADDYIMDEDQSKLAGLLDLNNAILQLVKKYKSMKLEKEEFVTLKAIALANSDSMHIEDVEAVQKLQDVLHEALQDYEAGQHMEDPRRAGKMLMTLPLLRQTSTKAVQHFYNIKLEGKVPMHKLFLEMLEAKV

[11] = molecular target: T3, von Hippel-Lindau disease tumor suppressor/Steroid hormone receptor ERR1 (Homo sapiens); assay: Protac activity at VHL/ERRalpha in human MDA-MB-231 cells assessed as induction of […] degradation incubated for 0.5 to 4 hrs by Western blot analysis; type: cell-based
In short: (§3)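 For the time course, MDA-MB-231 cells were exposed to PROTAC at 30 nM. ERRα protein was sampled from 30 min up to 48 h after treatment and analysed by Western blot.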

[12] = molecular target: T3, von Hippel-Lindau disease tumor suppressor/Steroid hormone receptor ERR1 (Homo sapiens); assay: Protac activity at VHL/ERRalpha in human MDA-MB-231 cells assessed as induction of […] degradation incubated for 48 hrs by Western blot analysis; type: cell-based; in short: as §3
[13] = molecular target: T3, von Hippel-Lindau disease tumor suppressor/Steroid hormone receptor ERR1 (Homo sapiens); assay: Protac activity at VHL/ERRalpha in human MDA-MB-231 cells assessed as decrease in MCAD protein expression level at 100 nM incubated for 24 hrs by Western blot analysis; type: cell-based
In short: (§4)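 MDA-MB-231 breast cancer cells were exposed to the degrader for 24 h. Protein levels of the ERRα downstream targets ATP5B, MCAD and PDK4 were then assessed by Western blot.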

[14] = molecular target: T3, von Hippel-Lindau disease tumor suppressor/Steroid hormone receptor ERR1 (Homo sapiens); assay: Protac activity at VHL/ERRalpha in human MDA-MB-231 cells assessed as decrease in PDK4 protein expression level at 100 nM incubated for 24 hrs by Western blot analysis; type: cell-based; in short: as §4
[15] = molecular target: T3, von Hippel-Lindau disease tumor suppressor/Steroid hormone receptor ERR1 (Homo sapiens); assay: Protac activity at VHL/ERRalpha in human MDA-MB-231 cells assessed as decrease in ATP5B protein expression level at 100 nM incubated for 24 hrs by Western blot analysis; type: cell-based; in short: as §4
[16] = molecular target: T3, von Hippel-Lindau disease tumor suppressor/Steroid hormone receptor ERR1 (Homo sapiens); assay: Protac activity at VHL/ERRalpha in human MDA-MB-231 cells assessed as induction of […] degradation at 3.0 nM incubated for 4 hrs by Western blot analysis; type: cell-based; in short: as §1
[17] = molecular target: T3, von Hippel-Lindau disease tumor suppressor/Steroid hormone receptor ERR1 (Homo sapiens); assay: Protac activity at VHL/ERRalpha in epoxomicin pre-treated human MDA-MB-231 cells assessed as induction of […] degradation at 30 nM incubated for 4 hrs by Western blot analysis; type: cell-based
In short: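 Before treatment with PROTAC at 30 nM for 4.0 h, MDA-MB-231 cells were preincubated with the proteasome inhibitor epoxomicin. ERRα protein was then assessed by Western blot.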

| SMILES | pIC50 [1] | Activity [3] | Activity [4] | also measured |
| --- | --- | --- | --- | --- |
| COc1cc(/C=C(\C#N)C(=O)O)ccc1OCc1ccc(C(F)(F)F)cc1C(F)(F)F | 8.25 | – | – | Ratio IC50 [2]: 11 |
| COCCNC(=O)/C(C#N)=C/c1ccc(OCc2ccc(C(F)(F)F)cc2C(F)(F)F)c(OC)c1 | 8.36 | – | – | – |
| COc1cc(/C=C(\C#N)C(=O)NCCCCCCC(=O)N[C@H](C(=O)N2C[C@H](O)C[C@H]2C(=O)NCc2ccc(-c3scnc3C)cc2)C(C)(C)C)ccc1OCc1ccc(C(F)(F)F)cc1C(F)(F)F | 7.91 | 23% | 71% | – |
| COc1cc(/C=C(\C#N)C(=O)NCCCCC(=O)O)ccc1OCc1ccc(C(F)(F)F)cc1C(F)(F)F | 8.22 | – | – | – |
| COc1cc(/C=C(\C#N)C(=O)NCCOCC(=O)N[C@H](C(=O)N2C[C@H](O)C[C@H]2C(=O)NCc2ccc(-c3scnc3C)cc2)C(C)(C)C)ccc1OCc1ccc(C(F)(F)F)cc1C(F)(F)F | 7.95 | 79% | 92% | – |
| COc1cc(/C=C(\C#N)C(=O)NCCC(=O)N[C@H](C(=O)N2C[C@H](O)C[C@H]2C(=O)NCc2ccc(-c3scnc3C)cc2)C(C)(C)C)ccc1OCc1ccc(C(F)(F)F)cc1C(F)(F)F | 8.13 | 28% | 50% | – |
| Cc1ncsc1-c1ccc(CNC(=O)[C@@H]2C[C@@H](O)CN2C(=O)[C@@H](N)C(C)(C)C)cc1 | – | – | – | Activity [5]: inactive |
| COc1cc(/C=C(\C#N)C(=O)NCCCCC(=O)N[C@H](C(=O)N2C[C@@H](O)C[C@H]2C(=O)NCc2ccc(-c3scnc3C)cc2)C(C)(C)C)ccc1OCc1ccc(C(F)(F)F)cc1C(F)(F)F | 8.27 | 6% | – | – |
| COC(=O)/C(C#N)=C/c1ccc(OCc2ccc(C(F)(F)F)cc2C(F)(F)F)c(OC)c1 | 7.69 | – | – | – |
| COc1cc(/C=C(\C#N)C(=O)NCCCCCC(=O)N[C@H](C(=O)N2C[C@H](O)C[C@H]2C(=O)NCc2ccc(-c3scnc3C)cc2)C(C)(C)C)ccc1OCc1ccc(C(F)(F)F)cc1C(F)(F)F | 8.25 | 58% | 78% | – |
| COc1cc(/C=C(\C#N)C(=O)NCCOCCC(=O)O)ccc1OCc1ccc(C(F)(F)F)cc1C(F)(F)F | 8.33 | – | – | Activity [5]: inactive |
| COc1cc(/C=C(\C#N)C(=O)NCCOCCOCCC(=O)N[C@H](C(=O)N2C[C@H](O)C[C@H]2C(=O)NCc2ccc(-c3scnc3C)cc2)C(C)(C)C)ccc1OCc1ccc(C(F)(F)F)cc1C(F)(F)F | 8.27 | 0% | 15% | Activity [6]: 19% |
| COc1cc(/C=C(\C#N)C(=O)NCCCC(=O)N[C@H](C(=O)N2C[C@H](O)C[C@H]2C(=O)NCc2ccc(-c3scnc3C)cc2)C(C)(C)C)ccc1OCc1ccc(C(F)(F)F)cc1C(F)(F)F | 8.20 | 58% | 85% | – |
| COc1cc(/C=C(\C#N)C(N)=O)ccc1OCc1ccc(C(F)(F)F)cc1C(F)(F)F | 8.36 | – | – | – |
| COc1cc(/C=C(\C#N)C(=O)NCCCCCCCC(=O)N[C@H](C(=O)N2C[C@H](O)C[C@H]2C(=O)NCc2ccc(-c3scnc3C)cc2)C(C)(C)C)ccc1OCc1ccc(C(F)(F)F)cc1C(F)(F)F | 8.12 | 3% | 9% | – |
| COc1cc(/C=C2\SC(=O)N(CCOCCC(=O)N[C@H](C(=O)N3C[C@H](O)C[C@H]3C(=O)NCc3ccc(-c4scnc4C)cc3)C(C)(C)C)C2=O)ccc1Oc1ccc(C#N)cc1C(F)(F)F | 8.10 | 1% | 40% | – |
| COc1cc(/C=C(\C#N)C(=O)NCCCCC(=O)N[C@H](C(=O)N2C[C@H](O)C[C@H]2C(=O)NCc2ccc(-c3scnc3C)cc2)C(C)(C)C)ccc1OCc1ccc(C(F)(F)F)cc1C(F)(F)F | 7.90 | 83% | 96% | Activity [7]: 39%; Activity [8]: Dose-dependent effect; Activity [9]: inactive; Activity [10]: inactive; Activity [11]: Active; Activity [12]: inactive; Activity [13]: Active; Activity [14]: Active; Activity [15]: Active; Activity [16]: Active; Activity [17]: inactive |
| COc1cc(/C=C(\C#N)C(=O)NCCOCCC(=O)N[C@H](C(=O)N2C[C@H](O)C[C@H]2C(=O)NCc2ccc(-c3scnc3C)cc2)C(C)(C)C)ccc1OCc1ccc(C(F)(F)F)cc1C(F)(F)F | 8.03 | 63% | 89% | Activity [7]: 25% |
| COc1cc(/C=C(\C#N)C(=O)NCCOCCOCCOCCC(=O)N[C@H](C(=O)N2C[C@H](O)C[C@H]2C(=O)NCc2ccc(-c3scnc3C)cc2)C(C)(C)C)ccc1OCc1ccc(C(F)(F)F)cc1C(F)(F)F | 8.15 | 0% | 4% | Activity [6]: 10% |
